Data reported in ChEMBL document CHEMBL1122394, “Synthesis of potential anticancer agents. Pyrido[4,3-b][1,4]oxazines and pyrido[4,3-b][1,4]thiazines” (J Med Chem, 1983).

Assays:
[1] = tested on: L1210; test: Concentration that causes a mitotic index (fraction of cells in mitosis divided by total cells) of 0.5 for cultured lymphoid leukemia L1210 cells after exposure of 12 hr; assay type: functional, Mus musculus
How it was run: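 Cultured lymphoid leukemia L1210 cells exposed to agent for 12 h. Mitotic index is the fraction of cells in mitosis over total cells. The value is the agent concentration giving a mitotic index of 0.5.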

[2] = tested on: L1210; test: Antiproliferative activity against lymphoid leukemia L1210 cells after 48 hr exposure.; assay type: functional; conditions: Mus musculus, L1210, 48 h; read-out: ID50 (the source's name)
[3] = tested on: Mus musculus; test: Increase in life span of mice with lymphocytic leukemia P388 10E6 tumor cell implant (intraperitoneally) at the highest nontoxic dose of 300 mg/kg tested; assay type: functional; conditions: P388, ip, route intraperitoneal
How it was run: (§1)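 Mice bore P388 lymphocytic leukemia. The value is the increase in life span at the highest nontoxic dose tested, with toxicity judged by weight change.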

[4] = tested on: Mus musculus; test: Increase in life span of mice with lymphocytic leukemia P388 10E6 tumor cell implant (intraperitoneally) at the highest nontoxic dose of 100 mg/kg tested; assay type: functional; conditions: P388, ip, route intraperitoneal; how it was run: as §1
[5] = tested on: Mus musculus; test: Increase in life span of mice with lymphocytic leukemia P388 10E6 tumor cell implant (intraperitoneally) at the highest nontoxic dose of 200 mg/kg tested; assay type: functional; conditions: P388, ip, route intraperitoneal; how it was run: as §1
[6] = tested on: Mus musculus; test: Compound tested for weight change in mice at a dose of 400 mg/kg; Toxic; assay type: toxicity, organism-based; design: dose 400 mg/kg; conditions: in vivo
[7] = tested on: Mus musculus; test: Increase in life span of mice with lymphocytic leukemia P388 10E6 tumor cell implant (intraperitoneally) at the highest nontoxic dose of 75 mg/kg tested; assay type: functional; conditions: P388, ip, route intraperitoneal; how it was run: as §1
[8] = tested on: Mus musculus; test: Compound tested for weight change in mice at a dose of 200 mg/kg; Toxic; assay type: toxicity, organism-based; design: dose 200 mg/kg; conditions: in vivo
[9] = tested on: Mus musculus; test: Increase in life span of mice with lymphocytic leukemia P388 10E6 tumor cell implant (intraperitoneally) at the highest nontoxic dose of 150 mg/kg tested; assay type: functional; conditions: P388, ip, route intraperitoneal; how it was run: as §1

SMILES: CCOC(=O)Nc1cc2c(c(N)n1)N=C(c1ccc3ccccc3c1)CS2
- MI0.5 [1]: 3 µM
- IC50 [2]: 580 nM
- ILS at 300 mg/kg [3]: 5%

SMILES: CCOC(=O)Nc1cc2c(c(N)n1)N=C(c1cc(OC)cc(OC)c1)C(C)O2 (stereo not given)
- MI0.5 [1]: 2.9 µM
- IC50 [2]: 1250 nM

SMILES: CCOC(=O)Nc1cc2c(c(N)n1)N=C(c1ccccc1)C(C)O2 (stereo not given)
- MI0.5 [1]: 0.49 µM
- IC50 [2]: 110 nM
- ILS at 100 mg/kg [4]: 49%

SMILES: CCOC(=O)Nc1cc2c(c(N)n1)N=C(c1ccccc1)C(c1ccccc1)O2 (stereo not given)
- MI0.5 [1]: 3 µM
- IC50 [2]: 880 nM
- ILS at 200 mg/kg [5]: 2%

SMILES: CCOC(=O)Nc1cc2c(c(N)n1)N=C(c1cc(OC)c(OC)c(OC)c1)CO2
- IC50 [2]: > 3000 nM
- ILS at 300 mg/kg [3]: 0%

SMILES: CCOC(=O)Nc1cc2c(c(N)n1)N=C(c1ccccc1)CS2
- MI0.5 [1]: >10 µM
- IC50 [2]: 6100 nM
- ILS at 300 mg/kg [3]: 0%

SMILES: CCOC(=O)Nc1cc2c(c(N)n1)N=C(c1ccccc1)CO2
- MI0.5 [1]: 0.56 µM
- IC50 [2]: 225 nM
- ILS at 100 mg/kg [4]: 44%
- ILS at 200 mg/kg [5]: 80%
- Toxicity [6]: Toxic

SMILES: CCOC(=O)Nc1cc2c(c(N)n1)N=C(c1cccc(OC)c1)CS2
- MI0.5 [1]: 2 µM
- IC50 [2]: 530 nM
- ILS at 75 mg/kg [7]: 3%

SMILES: CCOC(=O)Nc1cc2c(c(NC(=O)CBr)n1)N=C(c1ccccc1)CO2
- MI0.5 [1]: 11 µM
- IC50 [2]: 2200 nM

SMILES: CCOC(=O)Nc1cc2c(c(N)n1)N=C(c1ccc(OC)cc1)CS2
- MI0.5 [1]: 4.9 µM
- IC50 [2]: 340 nM
- ILS at 300 mg/kg [3]: 3%

SMILES: CCOC(=O)Nc1cc2c(c(N)n1)N=C(c1ccc(Cl)cc1)CO2
- IC50 [2]: > 3000 nM
- ILS at 300 mg/kg [3]: 0%

SMILES: CCOC(=O)Nc1cc2c(c(N)n1)N=C(c1cccc(OC)c1)CO2
- MI0.5 [1]: 0.1 µM
- IC50 [2]: 52 nM

SMILES: CCOC(=O)Nc1cc2oc(=O)c(-c3ccccc3)nc2c(N)n1
- IC50 [2]: 3000 nM
- ILS at 300 mg/kg [3]: 0%

SMILES: CCOC(=O)Nc1cc2c(c(N)n1)N=C(c1ccccc1)C(C)(C)S2
- IC50 [2]: > 10000 nM

SMILES: CCOC(=O)Nc1cc2c(c(/N=C/N(C)C)n1)N=C(c1ccccc1)CO2
- MI0.5 [1]: 0.78 µM
- IC50 [2]: 310 nM
- ILS at 100 mg/kg [4]: 1%
- Toxicity [8]: Toxic

SMILES: CCOC(=O)Nc1cc2c(c(N)n1)N=C(c1ccccc1)C(C)S2 (stereo not given)
- MI0.5 [1]: 9.6 µM
- IC50 [2]: 1600 nM
- ILS at 150 mg/kg [9]: 10%

SMILES: CCOC(=O)Nc1cc2c(c(N)n1)N=C(c1ccc([N+](=O)[O-])cc1)CO2
- IC50 [2]: > 3000 nM
- ILS at 300 mg/kg [3]: 0%
